≈ marks a conversion by molar mass, not a printed value. Where “and” joins values, the source holds several entries; their conditions need not be identical. Equal values may be shown once. Blank lines part the entries; values can stand above or below the compound they belong to.
What was measured:
CCRF-CEM [1] = assay: Antiviral test was performed against HIV (LAV strain) on CEM cells using 50 tissue culture infectious units.; type: functional; details: Homo sapiens, read-out: ID50 (the source's name)
Outline: (§1)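 CEM-SS T cells infected with HIV-1 LAV strain. Inoculum was 50 or 30 tissue culture infectious units, depending on the assay. Viral replication was read as p24 core antigen in the culture supernatant by sandwich ELISA. Activity is expressed as 50% inhibitory dose (ID50) and 50% tissue culture inhibitory dose (TCID50).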

CCRF-CEM [2] = assay: Cellular toxicity was measured in CEM cells after 8 days.50 tissue culture infectious doses were used.; type: functional, Homo sapiens
CCRF-CEM [3] = assay: Antiviral test was performed against HIV (LAV strain) on CEM cells using 30 tissue culture infectious units; type: functional, Homo sapiens; outline: as §1
Homo sapiens [4] = organism: Homo sapiens; assay: Bone marrow toxicity was measured against human colony forming units-granulocyte monocyte (CFU-GM), concentration is 1.0 uM
Outline: (§2)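 Colony formation by normal human granulocyte-monocyte progenitors (CFU-GM) was scored in the presence of 0.1, 1.0 or 10.0 μM drug. Results are given as percent colony survival relative to control, mean ± deviation.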

Homo sapiens [5] = organism: Homo sapiens; assay: Bone marrow toxicity was measured against human colony forming units-granulocyte monocyte (CFU-GM), concentration is 10.0 uM; outline: as §2
PBL [6] = assay: (§3) In vitro Antiviral activity against PBL cell lines; type: functional, Homo sapiens
CCRF-CEM [7] = assay: (§4) Antiviral test was performed against HIV (LAV strain) on CEM cells using 30 tissue culture infectious units. T; type: functional, Homo sapiens; outline: as §1
U-937 [8] = assay: (§5) In vitro Antiviral activity against U937 cell lines; type: functional; details: Homo sapiens, read-out: ID50 (the source's name)
Mo [9] = assay: (§6) In vitro Antiviral activity against MO cell lines; type: functional; details: Homo sapiens, read-out: ID50 (the source's name)
Outline: (§7)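 Freshly isolated monocyte/macrophage cells were infected with the monocytotropic HIV Pan Data Strain (PDS). Antiviral endpoint was p24 viral antigen.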

T-cell [10] = assay: (§8) In vitro Antiviral activity against T-cell lines; type: functional, Homo sapiens
Outline: (§9)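 Freshly isolated T cells were stimulated with PHA mitogen and then infected with HIV HTLV-IIIB. Antiviral endpoint was p24 antigen at 10 days postinfection. Cell viability served as the toxicity endpoint.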

U-937 [11] = assay: as §5; type: functional, Homo sapiens
PBL [12] = assay: as §3; type: functional; details: Homo sapiens, read-out: ID50
T-cell [13] = assay: as §8; type: functional; details: Homo sapiens, read-out: ID50 (the source's name); outline: as §9
Mo [14] = assay: as §6; type: functional, Homo sapiens; outline: as §7
CCRF-CEM [15] = assay: Cellular toxicity was measured in CEM cells after 8 days; type: functional, Homo sapiens
PBL [16] = assay: (§10) In vitro antiviral activity against PBL cell lines; type: functional, Homo sapiens
[17] = (§11) In vitro antiviral activity against (monocyte macrophages) cell lines; type: functional, Homo sapiens; outline: as §7
T-cell [18] = assay: (§12) In vitro antiviral activity against T-cells; type: functional, Homo sapiens; outline: as §9
[19] = as §11; type: functional; details: Homo sapiens; read-out: ID50 (the source's name); outline: as §7
U-937 [20] = assay: (§13) In vitro antiviral activity against U937 cell lines; type: functional, Homo sapiens
CCRF-CEM [21] = assay: (§14) In vitro antiviral activity against CEM cell lines; type: functional; details: Homo sapiens, read-out: ID50 (the source's name); outline: as §1
T-cell [22] = assay: as §12; type: functional; details: Homo sapiens, read-out: ID50 (the source's name); outline: as §9
U-937 [23] = assay: as §13; type: functional; details: Homo sapiens, read-out: ID50 (the source's name)
CCRF-CEM [24] = assay: as §4; type: functional; details: Homo sapiens, read-out: ID50 (the source's name); outline: as §1
PBL [25] = assay: as §10; type: functional; details: Homo sapiens, read-out: ID50 (the source's name)
CCRF-CEM [26] = assay: as §14; type: functional, Homo sapiens; outline: as §1

IC50 (CCRF-CEM [1]): > 25 mg/L
Structure (SMILES): Cc1cn([C@@H]2O[C@H](CO)C=C2F)c(=O)[nH]c1=O
cytotoxic concentration in CEM cells (CCRF-CEM [2]): 9.7 µg/mL

IC50 (CCRF-CEM [1]): > 28.5 mg/L
Structure (SMILES): Cc1cn([C@@H]2O[C@H](CO)[C@@H](N=[N+]=[N-])[C@H]2F)c(=O)[nH]c1=O
cytotoxic concentration in CEM cells (CCRF-CEM [2]): 2.6 µg/mL

IC50 (CCRF-CEM [1]): > 25 mg/L
Structure (SMILES): Cc1cn([C@@H]2O[C@H](CO)C[C@H]2F)c(=O)[nH]c1=O
TCID50 (CCRF-CEM [3]): >25 µg/mL

IC50 (U-937 [8]): 0.14 mg/L (≈ 0.611 µM)
IC50 (Mo [9]): 1 mg/L (≈ 4.36 µM)
IC50 (CCRF-CEM [1]): 2.3 mg/L (≈ 10 µM)
IC50 (PBL [12]): < 2 mg/L
IC50 (T-cell [13]): 0.33 mg/L (≈ 1.44 µM)
Structure (SMILES): Nc1ccn([C@@H]2O[C@H](CO)C[C@@H]2F)c(=O)n1
Toxicity (Homo sapiens [4]): 37.6
Toxicity (Homo sapiens [5]): 0
TCID50 (PBL [6]): 11 µg/mL
ID50 (CCRF-CEM [7]): 0.9 mg/L (≈ 3.93 µM)
TCID50 (T-cell [10]): 10 µg/mL
TCID50 (U-937 [11]): 7.7 µg/mL
cytotoxic concentration in CEM cells (CCRF-CEM [2]): >23 µg/mL and 61.9 µg/mL
TCID50 (Mo [14]): 3.3 µg/mL

IC50 (CCRF-CEM [1]): 1.3 mg/L (≈ 5.72 µM)
Structure (SMILES): Nc1ccn([C@@H]2O[C@H](CO)C=C2F)c(=O)n1
ID50 (CCRF-CEM [7]): 10.9 mg/L (≈ 48 µM)

IC50 (CCRF-CEM [1]): > 10 mg/L
Structure (SMILES): O=c1ccn(C2OC(CO)CC2F)c(=O)[nH]1 (stereo not drawn)
cytotoxic concentration in CEM cells (CCRF-CEM [2]): 57 µg/mL

IC50 (CCRF-CEM [1]): 0.007 mg/L (≈ 0.0331 µM)
Structure (SMILES): Nc1ccn([C@H]2CC[C@@H](CO)O2)c(=O)n1 [ZALCITABINE]
TCID50 (CCRF-CEM [15]): 1.3 µg/mL

IC50 (CCRF-CEM [1]): 0.08 mg/L (≈ 0.299 µM)
IC50 [19]: 0.1 mg/L (≈ 0.374 µM)
IC50 (CCRF-CEM [21]): 0.03 mg/L (≈ 0.112 µM)
IC50 (T-cell [22]): 0.033 mg/L (≈ 0.123 µM)
IC50 (U-937 [23]): 0.03 mg/L (≈ 0.112 µM)
IC50 (CCRF-CEM [24]): 0.53 mg/L (≈ 1.98 µM)
IC50 (PBL [25]): 0.0003 mg/L (≈ 0.00112 µM)
Structure (SMILES): Cc1cn([C@H]2C[C@H](N=[N+]=[N-])[C@@H](CO)O2)c(=O)[nH]c1=O [ZIDOVUDINE]
Toxicity (Homo sapiens [5]): 23.6
TCID50 (PBL [16]): 3 µg/mL
TCID50 [17]: 10 µg/mL
TCID50 (T-cell [18]): 100 µg/mL
TCID50 (U-937 [20]): 7.5 µg/mL
TCID50 (CCRF-CEM [26]): >3 µg/mL
